These results are taken from ChEMBL document CHEMBL2203050, “Synthesis, evaluation and structure-activity relationships of triazine dimers as novel antiviral agents” (Bioorg Med Chem Lett, 2012).

Structures are written as SMILES. The source made the active and inactive calls. The calls are words filed in the database; no cut-off is given here.

A short description of data set [1]: Cytotoxicity against human TZM-b1 cells. The format is cell-based.
In data set [2] the test system is Human immunodeficiency virus 1. Nature of the data set: Antiviral activity against HIV1 infected in human TZM-b1 cells. The settings on record: Human immunodeficiency virus 1, TZM-b1. The format is functional, organism-based.
Data set [3] is described as follows: Selectivity index, ratio of CC50 for human TZM-b1 cells to EC50 for HIV1. The format is toxicity, cell-based. The settings on record: read-out: Ratio CC50/EC50.
In data set [4] the test system is Human immunodeficiency virus 1. The data set is described as follows: Antiviral activity against HIV1 Ba-L harboring reverse transcriptase V106A mutant. In kind it is functional, organism-based. The settings on record: Human immunodeficiency virus 1, Ba-L.
The subject of data set [5] is Human immunodeficiency virus 1. The data set is described as follows: Antiviral activity against HIV1 assessed as inhibition of viral p24 antigen production treated every 1 hr for 12 hrs by ELISA based time-of-drug addition assay. In kind it is functional, organism-based. The procedure, abridged:
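TZM-bl cells (2 × 10⁴ per well) were infected with virus at 0.4 MOI, with or without compound, for 1 h. Unbound virus was washed off and fresh medium was added, with or without compound. Compound at 50–500 × EC₅₀ was then added each hour over 12 h. p24 was measured by in-house antigen-capture ELISA at 24 h, giving a single replication round. Cells plus medium and cells plus virus served as controls.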
A general note: In an ELISA, binding on a coated surface is turned into a signal by an enzyme label.

Data set [6] has as its system Human immunodeficiency virus 1. The data set is described as follows: Antiviral activity against HIV1 harboring reverse transcriptase VI829 mutant. The format is functional, organism-based.
For data set [7], the system named is Human immunodeficiency virus 1. Nature of the data set: Antiviral activity against wild type HIV1 Ba-L. The format is functional, organism-based. Conditions: Human immunodeficiency virus 1, Ba-L.
Data set [8] concerns Human immunodeficiency virus 1. The data set is described as follows: Ratio of EC50 for HIV1 Ba-L harboring reverse transcriptase V106A mutant to EC50 for wild type HIV1 Ba-L. In kind it is functional.
The subject of data set [9] is Human immunodeficiency virus 1. The data set is described as follows: Antiviral activity against HIV1 harboring reverse transcriptase VI829 L100I, K103N mutant. In kind it is functional, organism-based.
The test system of data set [10] is Human immunodeficiency virus 1. Nature of the data set: Antiviral activity against HIV1 harboring reverse transcriptase VI829/Y181C mutant. The format is functional, organism-based.
Data set [11] deals with Human immunodeficiency virus 1. The data set is described as follows: Ratio of EC50 for HIV1 harboring reverse transcriptase VI829/Y181C mutant to EC50 for wild type HIV1 VI829.
For data set [12], the system named is Human immunodeficiency virus 1. The data set is described as follows: Ratio of EC50 for HIV1 harboring reverse transcriptase VI829 L100I, K103N mutant to EC50 for wild type HIV1 VI829.

Broadly, the CC50 is the concentration that lowers cell viability or growth by half. A low value points to greater toxicity to the cells. For orientation: EC50 means the midpoint of the concentration-response curve. Lower therefore signals an effect from little substance.

With `Cc1cc(C)c(Nc2nc(Nc3ccc(C#N)cc3)nc(Nc3ccc(Nc4nc(Nc5ccc(C#N)cc5)nc(Nc5c(C)cc(C)cc5C)n4)cc3)n2)c(C)c1`, the 50% cytotoxic concentration (CC50) in data set [1] was over 100000 nM. For the same molecule, the EC50 in [2] worked out at 170 nM. Also, the selectivity ratio in [3] was over 588.
Turning to `Cc1cc(C)c(Nc2ccnc(Nc3ccc(C#N)cc3)n2)c(C)c1` [DAPIVIRINE], the EC50 in data set [4] is 2.5 nM; in [6], 2 nM; in data set [7] it was 2 nM; in data set [9] it was over 1000 nM; in data set [10], 10.8 nM. Moreover, the inhibition entry in [5] was “Active”. In [1], this molecule returned a CC50 of 2880 nM. The results for the “Ratio EC50” value in [8], in [11] and in data set [12] were 1.3, 5.4 and over 500, respectively. The selectivity ratio in data set [3] came out at 1440.
